Values after ≈ are worked out from the molar mass of the structure shown. Active and inactive are the calls of the source. The rule behind the calls is not given here.
How the values were obtained:
[1] = system: Candida albicans; assay: Growth inhibition of Candida albicans ATCC 10231 at 3.9 ug/ml incubated for 48 hrs under dark condition by broth microdilution assay relative to amphotericin B; type: functional; details: ATCC 10231, 48 h, read-out: GI
Method in brief: (§1)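 Yeast broth microdilution (CLSI M27-A3), RPMI-1640, inoculum 1-5 x 10^3 CFU/mL, DMSO ≤1%, 48 h at 30 °C in a moist, dark chamber. […]. Triplicate; amphotericin B as positive control.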

[2] = system: Candida albicans; assay: Growth inhibition of Candida albicans ATCC 10231 at 7.81 ug/ml incubated for 48 hrs under dark condition by broth microdilution assay relative to amphotericin B; type: functional; details: ATCC 10231, 48 h, read-out: GI; method in brief: as §1
[3] = system: Candida albicans; assay: Growth inhibition of Candida albicans ATCC 10231 at 15.62 ug/ml incubated for 48 hrs under dark condition by broth microdilution assay relative to amphotericin B; type: functional; details: ATCC 10231, 48 h, read-out: GI; method in brief: as §1
[4] = system: Candida albicans; assay: Growth inhibition of Candida albicans ATCC 10231 at 31.25 ug/ml incubated for 48 hrs under dark condition by broth microdilution assay relative to amphotericin B; type: functional; details: ATCC 10231, 48 h, read-out: GI; method in brief: as §1
[5] = system: Candida albicans; assay: Growth inhibition of Candida albicans ATCC 10231 at 62.5 ug/ml incubated for 48 hrs under dark condition by broth microdilution assay relative to amphotericin B; type: functional; details: ATCC 10231, 48 h, read-out: GI; method in brief: as §1
[6] = system: Candida albicans; assay: Growth inhibition of Candida albicans ATCC 10231 at 125 ug/ml incubated for 48 hrs under dark condition by broth microdilution assay relative to amphotericin B; type: functional; details: ATCC 10231, 48 h, read-out: GI; method in brief: as §1
[7] = system: Candida albicans; assay: Growth inhibition of Candida albicans ATCC 10231 at 250 ug/ml incubated for 48 hrs under dark condition by broth microdilution assay relative to amphotericin B; type: functional; details: ATCC 10231, 48 h, read-out: GI; method in brief: as §1
[8] = system: Candida albicans; assay: Antifungal activity against Candida albicans ATCC 10231 incubated for 48 hrs under dark condition by broth microdilution assay; type: functional; details: ATCC 10231, 48 h
Method in brief: (§2)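 Broth microdilution per CLSI M27-A3 in RPMI-1640. Inocula adjusted to 1-5 x 10^3 CFU/mL. Stocks in DMSO (≤1%), final 3.9-250.0 µg/mL. Incubated 48 h at 30 °C in a moist, dark chamber, read at OD 405. % inhibition computed from growth and sterility control wells, run in triplicate. MIC80/MIC50 taken from four-parameter logistic concentration-response curves; amphotericin B as positive control.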

[9] = Antifungal activity against Cryptococcus neoformans ATCC 32264 incubated for 48 hrs under dark condition by broth microdilution assay; type: functional; method in brief: as §2
[10] = Antiproliferative activity against human Hep2C cells after 24 hrs by MTT assay; type: functional, cell-based
Method in brief: (§3)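 Cells grown in medium with 10% foetal bovine serum and 1% L-glutamine at 37 °C, 5% CO2, seeded at 1 x 10^5 cells/well. Exposed to compound at 1.0-1,000 µg/mL for 24 h. MTT added, absorbance read at 540 nm 3 h later. IC50 obtained by non-linear regression of viability data.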

[11] = Antioxidant activity assessed as DPPH radical scavenging activity at 160 uM incubated for 30 mins under dark condition; type: functional
Method in brief: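 Compound at 160 µM incubated with 100 µM DPPH in ethanolic medium, stirred in the dark for 30 min, read at 517 nm. Resveratrol as positive control. Three independent experiments, each in triplicate.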

[12] = Antioxidant activity assessed as DPPH radical scavenging activity incubated for 30 mins under dark condition; type: functional
Method in brief: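 DPPH (100 µM) in ethanolic medium, stirred 30 min in the dark, absorbance at 517 nm. Compound varied from 0 to 160 µg/mL to find the concentration scavenging 50% of radicals. Three independent experiments, each in triplicate.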

[13] = Antioxidant activity assessed as fluorescent light-induced superoxide anion scavenging activity at 160 uM incubated for 10 mins by nitroblue tetrazolium dye based assay; type: functional
Method in brief: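 Superoxide generated photochemically in 50 mM phosphate buffer pH 7.8 with 13 mM L-methionine, 75 µM nitroblue tetrazolium, 100 µM EDTA and 2 µM riboflavin. Compound at 160 µM. 10 min at 25 °C under fluorescent light; dark controls. Read at 575 nm. Resveratrol as positive control; three independent experiments in triplicate.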

[14] = Antioxidant activity assessed as fluorescent light-induced superoxide anion scavenging activity incubated for 10 mins by nitroblue tetrazolium dye based assay; type: functional
Method in brief: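 Riboflavin/light superoxide system: 50 mM phosphate pH 7.8, 13 mM L-methionine, 75 µM NBT, 100 µM EDTA, 2 µM riboflavin, compound 0-200 µg/mL. Fluorescent light for 10 min at 25 °C, dark controls, scavenging measured at 575 nm. Resveratrol as reference.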

[15] = Potency index, ratio of resveratrol SC50 to compound SC50 for fluorescent light-induced superoxide anion scavenging activity
[16] = Ratio of antifungal activity against Candida albicans ATCC 10231 to antifungal activity against Cryptococcus neoformans ATCC 32264; type: functional
[17] = Antiproliferative activity against human TOV21G harboring wild type TP53 cells after 24 hrs by MTT assay; type: functional, cell-based; method in brief: as §3
[18] = Antiproliferative activity against human CCD-19Lu cells after 24 hrs by MTT assay; type: cell-based; method in brief: as §3
[19] = Antiproliferative activity against human NCI-H226 cells harboring TP53 mutant after 24 hrs by MTT assay; type: functional, cell-based; details: NCI-H226, 24 h; method in brief: as §3
[20] = Selectivity index, ratio of IC50 for human CCD-19Lu cells to IC50 for human TOV21G cells; type: functional
Method in brief: (§4)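 Selectivity index equals IC50 in non-tumour CCD 19-Lu lung fibroblasts divided by IC50 in the tumour line. Both IC50s come from the 24 h MTT assay (read at 540 nm) over 1.0-1,000 µg/mL.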

[21] = system: NCI-H226; assay: Selectivity index, ratio of IC50 for human CCD-19Lu cells to IC50 for human NCI-H226 cells; type: functional; method in brief: as §4
[22] = Selectivity index, ratio of IC50 for human CCD-19Lu cells to IC50 for human Hep2C cells; type: functional; method in brief: as §4

MIC50 [8]	MIC80 [8]	MIC50 [9]	MIC80 [9]	SMILES	inhibition of growth at 3.9 µg/mL [1]	inhibition of growth at 7.81 µg/mL [2]	inhibition of growth at 15.62 µg/mL [3]	inhibition of growth at 31.25 µg/mL [4]	inhibition of growth at 62.5 µg/mL [5]	inhibition of growth at 125 µg/mL [6]	inhibition of growth at 250 µg/mL [7]	IC50 [10]	Activity [11]	SC50 [12]	Activity [13]	SC50 [14]	other results
> 250 µg/mL	> 250 µg/mL	15.6 µg/mL (≈ 41.7 µM)	> 250 µg/mL	Cc1ccc(-c2cc(-c3ccccc3)c3cc(Br)ccc3n2)cc1	0%	0%	3.04%	2.64%	5.87%	11.1%	31.5%	175 µM	45 to 55%	197 µM	Active	104 µM	Ratio [15]: 2
125 µg/mL (≈ 347 µM)	> 250 µg/mL	31.2 µg/mL (≈ 86.6 µM)	> 250 µg/mL	Brc1ccc2nc(-c3ccccc3)cc(-c3ccccc3)c2c1	1.16%	2.57%	7.33%	10.1%	17.2%	30.7%	55.9%	128 µM	45 to 55%	> 250 µM	< 10%	> 250 µM	Ratio [16]: 4; IC50 [17]: 531 µM; IC50 [18]: 669 µM; IC50 [19]: 43.4 µM; Ratio IC50 [20]: 1; Ratio IC50 [21]: 15; Ratio IC50 [22]: 5

Source: ChEMBL document CHEMBL3875213, “Quinolines: Microwave-assisted synthesis and their antifungal, anticancer and radical scavenger properties” (Bioorg Med Chem, 2017)
